Assay outcomes: PubChem BioAssay, The Scripps Research Institute Molecular Screening Center
Rows were chosen to be rich in hits. Some 3% of all compounds tested hit in one or more screens of this group.
TAAR1 antag: antagonists of human TAAR1; 1.5% of 360,000 active; CHO RD-HGA16 TAAR1, Fluo-8 calcium fluorescence, antagonist; Q96RJ0; inhibition, % at 3 µM; AID 624466;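 active = inhibition above a per-plate cutoff, the mean inhibition of test compounds on that plate plus 3 SD, cut at about 49% in these data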
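Assay system: CHO-derived RD-HGA16 cells stably expressing human TAAR1 plus Gα16. Timing: 140 s kinetic read after compound, 140 s after agonist. Technique: kinetic Fluo-8 calcium fluorescence measurement. Measure: % inhibition of agonist calcium response.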
CHRM4 antagonist: blocks acetylcholine activation of human M4 receptor. P08173. CHO-hM4 cells, ACh EC80, Fluo-8 calcium fluorescence. inhibition, % at 3 µM. 0.73% of 360,000 active;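 active = inhibition above its plate's cutoff, the mean inhibition of sample wells plus 3 SD, cut at about 27% in these data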
Target sequence (P08173 whole entry, looked up): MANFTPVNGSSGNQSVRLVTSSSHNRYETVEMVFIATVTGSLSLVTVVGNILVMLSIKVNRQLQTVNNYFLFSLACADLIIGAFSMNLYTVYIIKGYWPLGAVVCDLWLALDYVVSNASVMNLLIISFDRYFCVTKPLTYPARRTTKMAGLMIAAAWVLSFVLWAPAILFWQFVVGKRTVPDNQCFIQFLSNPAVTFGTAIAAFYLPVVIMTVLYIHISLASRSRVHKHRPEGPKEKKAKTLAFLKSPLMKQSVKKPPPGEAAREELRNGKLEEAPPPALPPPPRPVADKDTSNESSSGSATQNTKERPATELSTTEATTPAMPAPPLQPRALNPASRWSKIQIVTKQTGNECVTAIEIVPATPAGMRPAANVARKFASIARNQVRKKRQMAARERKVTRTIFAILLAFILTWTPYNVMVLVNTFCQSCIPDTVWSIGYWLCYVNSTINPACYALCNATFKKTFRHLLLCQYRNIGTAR
M4 PAM: CHRM4 positive allosteric modulation | 0.4% of 360,000 active | P08173 | CHO-K1 hM4/Gqi5, Fluo-8 calcium fluorescence, ACh EC20; 0% = ACh EC20, 100% = maximal ACh | activation, % at 3 µM;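 active = activation above its plate's cutoff, the mean activation of sample wells plus 3 SD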
TAAR1 ag: human TAAR1 agonism; Q96RJ0; CHO RD-HGA16 TAAR1, Fluo-8 calcium fluorescence; vehicle wells 0%, saturating PEA agonist 100%; activation, % at 3 µM; 0.99% of 360,000 active; AID 624467;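 active = activation above the mean activation of all test compounds in the run plus 3 SD, cut at about 38% in these data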
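test system = CHO RD-HGA16 cells carrying human TAAR1 plus Gα16 | schedule = 17-24 h seeding, 75 min 37 °C dye, 30 min RT | compound dosing = 3 µM single concentration | control set = DMSO and PEA EC100 | replicates = n 1 | signal = Fluo-8 fluorescence, 5 s baseline then 140 s kinetic read | measure = percent activation vs PEA EC100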
CHRM4 agonist: agonists of human muscarinic M4 receptor (CHRM4); activation, % at 3 µM; CHO-K1 hM4/Gqi5, Fluo-8 calcium fluorescence; vehicle 0%, full acetylcholine response 100%; P08173; 0.14% of 360,000 active;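 active = activation above the run mean over all test wells plus 3 SD, cut at about 32% in these data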;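 note: peak over basal fluorescence ratio per well then scaled between controls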
TAAR1 ag conf: human TAAR1 agonism, confirmed | shares compounds with TAAR1 ag | CHO RD-HGA16 TAAR1, Fluo-8 calcium fluorescence; scaled: DMSO 0%, maximal phenethylamine 100% | activation, % at 3 µM | 82% of 2,400 active | AID 651783;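 active = activation above a cutoff set at the run's mean compound activation plus 3 SD, cut at about 39% in these data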
Ga16 ag counter: nonselective agonism, TAAR1 counter-screen | AID 651787 | CHO-Ga16 parental, Fluo-8 calcium fluorescence; normalized to maximal ATP response, DMSO zero | 50% of 2,400 active | activation, % at 3 µM | shares compounds with TAAR1 ag;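 active = activation above the run cutoff, the mean activation over all tested wells plus 3 SD, cut at about 12% in these data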
TAAR1 desens: TAAR1 response desensitization, agonist counter-screen; 46% of 2,400 active; CHO RD-HGA16 hTAAR1, Fluo-8 calcium, beta-PEA response inhibition; inhibition, % at 3 µM; AID 651951; shares compounds with TAAR1 ag;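 active = inhibition above the run cutoff, the mean inhibition of all test compounds plus 3 SD, cut at about 49% in these data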;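 note: beta-PEA stimulus applied at its EC80; loss of beta-PEA calcium signal after compound pretreatment read as receptor desensitization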
Ga16 nonsel ant: nonselective Ga16 antagonism, counter-screen. shares compounds with TAAR1 ag. inhibition, % at 3 µM. CHO-Ga16 ATP-induced calcium, Fluo-8 fluorescence. 39% of 2,400 active. AID 651952;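 active = inhibition above the plate's mean compound inhibition plus 3 SD, computed per plate, cut at about 22% in these data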
Of the large screens only hits and unclear results are named; the others gave an inactive call (follow-up assays come after a bar, where shown).

CCCc1cnc(Nc2nc(C(N)Cc3ccc(OC)cc3)cs2)nc1 (stereo unspecified)	TAAR1 ag 48 | TAAR1 ag conf 47 | Ga16 ag counter 18 | TAAR1 desens inactive | Ga16 nonsel ant inactive
O=C1C(Cl)=C(NCCCO)C(=O)c2ccccc21	none
Oc1c(C(c2ccccc2)N2CCc3ccccc3C2)sc2ncnn12 (stereo unspecified)	TAAR1 ag 65 | TAAR1 ag conf 61 | Ga16 ag counter inactive | TAAR1 desens inactive | Ga16 nonsel ant inactive
CCOC(=O)c1c(-c2cccs2)csc1NC(=O)CN1CCOCC1	TAAR1 ag 44 | TAAR1 ag conf inactive | Ga16 ag counter 38 | TAAR1 desens inactive | Ga16 nonsel ant 35
CCN(Cc1ccccc1)C(=O)C1CCN(C(=O)Nc2ccccc2)CC1	none
O=C(NCCc1ccccc1)c1ccc(=O)oc1	TAAR1 ag 61 | TAAR1 ag conf 67 | Ga16 ag counter 14 | TAAR1 desens inactive | Ga16 nonsel ant inactive
CCOC(=O)C(C(=O)OCC)c1cc(Br)c2noc3c2c1C(=O)c1ccccc1-3	TAAR1 antag 73, CHRM4 antagonist 54, TAAR1 ag 59 | TAAR1 ag conf 66 | Ga16 ag counter 62 | TAAR1 desens 87 | Ga16 nonsel ant 85
O=C(O)c1ccc(-c2noc(-c3ccccc3C(F)(F)F)n2)cc1	TAAR1 ag 81.9 | TAAR1 ag conf inactive | Ga16 ag counter 19.9 | TAAR1 desens inactive | Ga16 nonsel ant 23.7
COc1ccc(CCNC(=O)CN2CCN(Cc3ccccc3F)C2=O)cc1OC	none
Cc1c(C(=O)N2CCc3ccccc3C2)oc2ccc(S(=O)(=O)N3CC(C)CC(C)C3)cc12 (stereo unspecified)	none (no result: TAAR1 antag, TAAR1 ag) | Ga16 ag counter inactive | Ga16 nonsel ant inactive
CSc1ccc(CN(C)C(=O)C(c2ccccc2)c2ccccc2)cc1	none
Cc1ccccc1NC(=O)CCC(=O)N/N=C/c1cccnc1	none
COC(=O)c1sc(NC(=S)NC(=O)c2ccccc2C)nc1C	TAAR1 ag 43.1 | TAAR1 ag conf 82.7 | Ga16 ag counter 54.0 | TAAR1 desens 61.2 | Ga16 nonsel ant 33.8
COC(=O)C(NC(=O)c1ccccc1Cl)(Nc1ncc(S(=O)(=O)c2ccc([N+](=O)[O-])cc2)s1)C(F)(F)F (stereo unspecified)	TAAR1 ag 88 | TAAR1 ag conf 57 | Ga16 ag counter 27 | TAAR1 desens inactive | Ga16 nonsel ant 29
CN(C(=O)c1ccc(NC(=O)Cc2ccc([N+](=O)[O-])cc2)cc1)C1CC1	TAAR1 ag 77 | TAAR1 ag conf 97 | Ga16 ag counter 41 | TAAR1 desens inactive | Ga16 nonsel ant inactive
CCOc1cccc(-c2c(C(=O)N/N=C(\C)c3cccs3)nnn2-c2nonc2N)c1	TAAR1 antag 88.2, TAAR1 ag 132.0 | TAAR1 ag conf 134.1 | Ga16 ag counter 98.1 | TAAR1 desens 96.6 | Ga16 nonsel ant 69.8
O=C(Nc1cccc(Cl)c1)c1ccc2sc([C@H]3C[C@H](O)[C@@H](CO)O3)nc2c1	none
CN(CC(=O)Nc1ccccc1Cl)C(=O)CCNC(=O)Nc1ccccc1	none (no result: TAAR1 antag, TAAR1 ag) | Ga16 ag counter inactive | Ga16 nonsel ant inactive
Cc1cccc(NC2=NCC(=O)N2CCc2ccccc2)c1	TAAR1 antag 51.2, TAAR1 ag 86.2 | TAAR1 ag conf 106.2 | Ga16 ag counter inactive | TAAR1 desens 84.7 | Ga16 nonsel ant inactive
O=C(Nc1n[nH]c(=S)s1)c1ccc2ccccc2c1	TAAR1 ag 57 | TAAR1 ag conf 42 | Ga16 ag counter 20 | TAAR1 desens inactive | Ga16 nonsel ant inactive
Cc1ccc(CNCC(O)(c2ccccc2)c2ccc(Cl)cc2)cc1 (stereo unspecified)	none
Cc1ccccc1OCCCN1CCC(C(O)(c2ccccc2)c2ccccc2)CC1	TAAR1 ag 37 (no result: CHRM4 antagonist, M4 PAM, CHRM4 agonist) | TAAR1 ag conf 51 | Ga16 ag counter 19 | TAAR1 desens inactive | Ga16 nonsel ant 26
O=C(NC1CCCC1)C1c2ccccc2OCC(=O)N1Cc1ccco1 (stereo unspecified)	none
COc1ccc(C(=O)NCCS(=O)(=O)NCCc2ccccc2)cc1	TAAR1 ag 48 | TAAR1 ag conf 72 | Ga16 ag counter inactive | TAAR1 desens inactive | Ga16 nonsel ant inactive
CN1CCc2c(c3ccccc3n2C)C1	TAAR1 ag 54.9 | TAAR1 ag conf 81.2 | Ga16 ag counter inactive | TAAR1 desens inactive | Ga16 nonsel ant inactive
Cc1ccccc1N(C(=O)c1snc(C(N)=O)c1N)C(C)C(=O)NC1CCCCC1 (stereo unspecified)	none
COc1ccc(N(C(=O)c2snc(C(N)=O)c2N)C(C(=O)NCc2ccccc2)c2ccc(O)cc2)cc1OC (stereo unspecified)	none
C(=NNc1nnn(Cc2ccccc2)n1)c1ccccc1	TAAR1 ag 54 | TAAR1 ag conf inactive | Ga16 ag counter inactive | TAAR1 desens inactive | Ga16 nonsel ant inactive
Cc1cc(N/N=C/c2ccc(O)cc2O)nc(N2CCOCC2)n1	none (no result: TAAR1 antag, TAAR1 ag) | Ga16 ag counter inactive | Ga16 nonsel ant inactive
Cc1ccccc1C(=O)N[C@@H](Cc1cccnc1)C(=O)N1CCC[C@H]1C(=O)NC1CCCC1	none (no result: CHRM4 antagonist, M4 PAM, CHRM4 agonist)
CCC(C)(C)C(=O)Nc1ncc(S(=O)(=O)c2ccc([N+](=O)[O-])cc2)s1	TAAR1 ag 104 | TAAR1 ag conf 76 | Ga16 ag counter 52 | TAAR1 desens 52 | Ga16 nonsel ant 41
COc1ccc(C(c2nnnn2-c2ccc(OC)cc2)N2CCN(C/C=C/c3ccccc3)CC2)cc1 (stereo unspecified)	none
C[C@@H]1ON(C)[C@H]2C[C@H]3c4[nH]c5c(-c6cccc(F)c6)cccc5c4CCN3C(=O)[C@@H]12	none (no result: CHRM4 antagonist, M4 PAM, CHRM4 agonist)
O=C(CSc1nc2ccccc2c(=O)n1Cc1ccc(F)cc1)NCc1cccs1	TAAR1 antag 96, TAAR1 ag 95 | TAAR1 ag conf 92 | Ga16 ag counter 52 | TAAR1 desens 99 | Ga16 nonsel ant 68
COc1ccc(-c2cc(=O)c3ccc(O)cc3o2)cc1OC	none
